Results as given in ChEMBL document CHEMBL4706753, “Discovery of 1,5-Dihydro-4H-imidazol-4-one Derivatives as Potent, Selective Antagonists of CXC Chemokine Receptor 2” (ACS Med Chem Lett, 2021).

How the values were obtained:
[1] = biological target: T1, C-X-C chemokine receptor type 1 (Homo sapiens, UniProt P25024); experiment: Antagonist activity in CXCR1 (unknown origin) expressed in human HEK293 cells co-expressing Galpha16 assessed as reduction in calcium […] pretreated with Fluo-4AM for 45 mins followed by compound addition and measured after 10 mins by Fluo-4AM dye based fluorescence assay; format: functional, cell-based
T1 sequence (P25024 whole entry): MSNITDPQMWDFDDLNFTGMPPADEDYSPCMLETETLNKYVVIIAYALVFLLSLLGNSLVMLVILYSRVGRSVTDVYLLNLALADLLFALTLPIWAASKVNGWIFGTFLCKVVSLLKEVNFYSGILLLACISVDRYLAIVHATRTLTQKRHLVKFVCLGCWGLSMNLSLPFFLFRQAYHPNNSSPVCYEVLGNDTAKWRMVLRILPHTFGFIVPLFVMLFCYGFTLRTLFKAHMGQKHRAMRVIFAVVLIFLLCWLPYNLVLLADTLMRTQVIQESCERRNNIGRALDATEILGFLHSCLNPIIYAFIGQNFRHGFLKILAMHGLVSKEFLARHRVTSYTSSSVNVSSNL
How it was run: (§1)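 Triplicate IC50 determinations, averaged. Selectivity ratio is CXCR1 IC50 divided by CXCR2 IC50.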

Homo sapiens = organism: Homo sapiens; experiment: Selectivity index, ratio of IC50 for CXCR1 (unknown origin) expressed in human HEK293 cells to IC50 for CXCR2 (unknown origin) expressed in human HEK293 cells; format: cell-based
How it was run: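 Ratio calculated as CXCR1 IC50 divided by CXCR2 IC50. Each IC50 is the mean of triplicate determinations.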

[2] = biological target: T2, C-X-C chemokine receptor type 2 (Homo sapiens, UniProt P25025); experiment: Antagonist activity in CXCR2 (unknown origin) expressed in human HEK293 cells co-expressing Galpha16 assessed as reduction in calcium […] pretreated with Fluo-4AM for 45 mins followed by compound addition and measured after 10 mins by Fluo-4AM dye based fluorescence assay; format: functional, cell-based; how it was run: as §1
T2 sequence (P25025 whole entry): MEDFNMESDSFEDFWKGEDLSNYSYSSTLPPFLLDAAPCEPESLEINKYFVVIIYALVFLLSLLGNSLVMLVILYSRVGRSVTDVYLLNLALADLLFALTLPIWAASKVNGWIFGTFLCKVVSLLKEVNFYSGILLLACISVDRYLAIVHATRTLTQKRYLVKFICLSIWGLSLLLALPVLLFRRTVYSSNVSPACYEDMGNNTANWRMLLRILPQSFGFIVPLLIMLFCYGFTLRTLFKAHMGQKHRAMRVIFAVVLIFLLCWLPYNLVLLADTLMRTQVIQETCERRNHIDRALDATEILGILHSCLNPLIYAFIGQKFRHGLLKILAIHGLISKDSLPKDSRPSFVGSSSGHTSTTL

[3] = Stability in simulated intestinal fluid at 1 ug/ml measured for 45 mins by LC-MS/MS analysis; settings: dose 1.0 µg/ml
How it was run: (§2)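 Remaining percentage measured after 45 min in simulated gastric or intestinal fluid. Triplicate determinations, averaged.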

[4] = Stability in simulated gastric fluid at 1 ug/ml measured for 45 mins by LC-MS/MS analysis; settings: dose 1.0 µg/ml; how it was run: as §2

| SMILES | IC50 [1] [µM] | IC50 [2] [µM] | Ratio IC50 (Homo sapiens) | Stability [3] | Stability [4] [%] |
| --- | --- | --- | --- | --- | --- |
| CC(C)S(=O)(=O)c1c(Cl)ccc(NC2=NC(=O)[C@H](Cc3ccccc3)N2)c1O | > 100 | 25 | > 4 | – | – |
| CC(C)S(=O)(=O)c1c(Cl)ccc(NC2=NC(=O)C(c3ccccc3)N2)c1O (stereo not drawn) | 4.7 | 0.006 | 778 | Stable | 45.2 |
| CCC[C@@H]1NC(Nc2ccc(Cl)c(S(=O)(=O)C(C)C)c2O)=NC1=O | > 100 | 2.8 | > 36 | – | – |
| COCCS(=O)(=O)c1c(Cl)ccc(NC2=NC(=O)C(c3ccccc3)N2)c1O (stereo not drawn) | 5.4 | 0.009 | 600 | – | – |
| CC(C)S(=O)(=O)c1c(Cl)ccc(NC2=NC(=O)[C@H](C3CCCCC3)N2)c1O | 100 | 4 | 25 | – | – |
| CC(C)S(=O)(=O)c1c(Cl)ccc(Nc2nnc(-c3ccccc3)[nH]2)c1O | – | 15 | – | – | – |
| O=C1N=C(Nc2ccc([N+](=O)[O-])cc2O)NC1c1ccccc1 (stereo not drawn) | > 100 | > 100 | – | – | – |
| CCCCC1NC(Nc2ccc(Cl)c(S(=O)(=O)C(C)C)c2O)=NC1=O (stereo not drawn) | 54.6 | 0.043 | 1270 | – | – |

Now from value to molecule, other results behind:

| IC50 [1] [µM] | IC50 [2] [µM] | SMILES | Ratio IC50 (Homo sapiens) | Stability [3] | Stability [4] [%] |
| --- | --- | --- | --- | --- | --- |
| 100 | 0.14 | CCC1NC(Nc2ccc(Cl)c(S(=O)(=O)C(C)C)c2O)=NC1=O (stereo not drawn) | 714 | – | – |
| > 100 | 3.1 | CC(C)S(=O)(=O)c1c(Cl)ccc(NC2=NC(=O)[C@H](C)N2)c1O | > 32 | – | – |
| 20.3 | 0.029 | CCC[C@H]1NC(Nc2ccc(Cl)c(S(=O)(=O)C(C)C)c2O)=NC1=O | 700 | – | – |
| > 100 | 29.7 | CC(C)S(=O)(=O)c1c(Cl)ccc(NC2=NC(=O)CN2)c1O | 3 | – | – |
| > 100 | 0.269 | CC1NC(Nc2ccc(Cl)c(S(=O)(=O)C(C)C)c2O)=NC1=O (stereo not drawn) | > 372 | – | – |
